From ChEMBL document CHEMBL1629503, “Novel conformationally restricted triazole derivatives with potent antifungal activity” (2010)
Values after ≈ are worked out from the molar mass of the structure shown.

Key:
Type in all cases: functional
Candida parapsilosis = assay: Antifungal activity against Candida parapsilosis after 24 hrs by serial dilution method; conditions: Lodderomyces parapsilosis
In short: (§1)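 Broth microdilution MIC per NCCLS recommendations in 96-well plates, using RPMI 1640 buffered with 0.165 M MOPS. Strains were ATCC or clinical isolates. Compounds were dissolved in DMSO and serially diluted in medium. Yeasts were incubated at 35 °C and growth was read at 24 h. MIC80 is the lowest concentration giving […] of control growth (turbidity).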

Candida tropicalis = assay: Antifungal activity against Candida tropicalis after 24 hrs by serial dilution method; in short: as §1
Cryptococcus neoformans = assay: Antifungal activity against Cryptococcus neoformans after 72 hrs by serial dilution method
In short: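 Yeast MIC by NCCLS serial microdilution in RPMI 1640 with 0.165 M MOPS, using an ATCC strain or clinical isolate. Test agents came from DMSO stocks diluted in medium. Incubation was at 35 °C with the read at 72 h. MIC80 is the lowest concentration at which turbidity was […] of drug-free control growth.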

Candida albicans = assay: Antifungal activity against Candida albicans after 24 hrs by serial dilution method; in short: as §1
Aspergillus fumigatus = assay: Antifungal activity against Aspergillus fumigatus after 7 days by serial dilution method; conditions: 168 h
In short: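 Mould susceptibility by NCCLS serial dilution in 96-well plates, using MOPS-buffered (0.165 M) RPMI 1640 medium. Compounds were dissolved in DMSO and serially diluted in medium. Isolates were from ATCC or clinical sources. The endpoint MIC80 is the lowest concentration giving turbidity […] of control growth.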

Kluyveromyces marxianus = assay: Antifungal activity against Candida kefyr after 24 hrs by serial dilution method; in short: as §1
Trichophyton rubrum = assay: Antifungal activity against Trichophyton rubrum after 7 days by serial dilution method; conditions: 168 h
In short: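 Dermatophyte MIC by NCCLS-based serial dilution in 96-well plates, in RPMI 1640 buffered with 0.165 M MOPS. Compounds were dissolved in DMSO and diluted in growth medium. Incubation was at 28 °C. Strain was ATCC or clinical isolate. MIC80 is the lowest concentration reducing turbidity to […] of growth control.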

SMILES | MIC80 (Candida parapsilosis) | MIC80 (Candida tropicalis) | MIC80 (Cryptococcus neoformans) | MIC80 (Candida albicans) | MIC80 (Aspergillus fumigatus) | MIC80 (Kluyveromyces marxianus) | MIC80 (Trichophyton rubrum)
CN(CC(O)(Cn1cncn1)c1ccc(F)cc1F)C1CCN(Cc2ccc(Cl)c(Cl)c2)CC1 (stereo not given) | 0.0625 µg/mL (≈ 0.122 µM) | 0.0625 µg/mL (≈ 0.122 µM) | 0.25 µg/mL (≈ 0.49 µM) | 0.0625 µg/mL (≈ 0.122 µM) | 4 µg/mL (≈ 7.84 µM) | 0.25 µg/mL (≈ 0.49 µM) | 0.25 µg/mL (≈ 0.49 µM)
CN(CC(O)(Cn1cncn1)c1ccc(F)cc1F)C1CCN(Cc2ccccc2)CC1 (stereo not given) | 0.25 µg/mL (≈ 0.566 µM) | 1 µg/mL (≈ 2.26 µM) | 1 µg/mL (≈ 2.26 µM) | 0.25 µg/mL (≈ 0.566 µM) | 64 µg/mL (≈ 145 µM) | 1 µg/mL (≈ 2.26 µM) | 1 µg/mL (≈ 2.26 µM)
CN(CC(O)(Cn1cncn1)c1ccc(F)cc1F)C1CCN(Cc2ccc([N+](=O)[O-])cc2)CC1 (stereo not given) | 0.0625 µg/mL (≈ 0.128 µM) | 0.25 µg/mL (≈ 0.514 µM) | 0.25 µg/mL (≈ 0.514 µM) | 0.0625 µg/mL (≈ 0.128 µM) | 4 µg/mL (≈ 8.22 µM) | 1 µg/mL (≈ 2.06 µM) | 0.25 µg/mL (≈ 0.514 µM)
CN(CC(O)(Cn1cncn1)c1ccc(F)cc1F)C1CCN(Cc2ccc(Br)cc2)CC1 (stereo not given) | 0.0625 µg/mL (≈ 0.12 µM) | 0.25 µg/mL (≈ 0.48 µM) | 0.25 µg/mL (≈ 0.48 µM) | 0.0625 µg/mL (≈ 0.12 µM) | 4 µg/mL (≈ 7.69 µM) | 1 µg/mL (≈ 1.92 µM) | 0.25 µg/mL (≈ 0.48 µM)
CN(CC(O)(Cn1cncn1)c1ccc(F)cc1F)C1CCN(Cc2ccccc2Cl)CC1 (stereo not given) | 0.0625 µg/mL (≈ 0.131 µM) | 0.25 µg/mL (≈ 0.525 µM) | 0.25 µg/mL (≈ 0.525 µM) | 0.25 µg/mL (≈ 0.525 µM) | 4 µg/mL (≈ 8.4 µM) | 1 µg/mL (≈ 2.1 µM) | 1 µg/mL (≈ 2.1 µM)
CN(CC(O)(Cn1cncn1)c1ccc(F)cc1F)C1CCN(Cc2ccc(Cl)cc2Cl)CC1 (stereo not given) | 0.0625 µg/mL (≈ 0.122 µM) | 0.0625 µg/mL (≈ 0.122 µM) | 0.25 µg/mL (≈ 0.49 µM) | 0.0625 µg/mL (≈ 0.122 µM) | 4 µg/mL (≈ 7.84 µM) | 0.25 µg/mL (≈ 0.49 µM) | 0.25 µg/mL (≈ 0.49 µM)
CN(CC(O)(Cn1cncn1)c1ccc(F)cc1F)C1CCN(Cc2cccc(Cl)c2)CC1 (stereo not given) | 0.0625 µg/mL (≈ 0.131 µM) | 0.25 µg/mL (≈ 0.525 µM) | 0.0625 µg/mL (≈ 0.131 µM) | 0.0625 µg/mL (≈ 0.131 µM) | 1 µg/mL (≈ 2.1 µM) | 1 µg/mL (≈ 2.1 µM) | 0.25 µg/mL (≈ 0.525 µM)
CN(CC(O)(Cn1cncn1)c1ccc(F)cc1F)C1CCN(Cc2ccc(C#N)cc2)CC1 (stereo not given) | 0.25 µg/mL (≈ 0.536 µM) | 0.25 µg/mL (≈ 0.536 µM) | 0.0625 µg/mL (≈ 0.134 µM) | 0.0625 µg/mL (≈ 0.134 µM) | 1 µg/mL (≈ 2.14 µM) | 0.0625 µg/mL (≈ 0.134 µM) | 0.0625 µg/mL (≈ 0.134 µM)
CN(CC(O)(Cn1cncn1)c1ccc(F)cc1F)C1CCN(Cc2cccc(Br)c2)CC1 (stereo not given) | 0.0625 µg/mL (≈ 0.12 µM) | 0.0625 µg/mL (≈ 0.12 µM) | 0.25 µg/mL (≈ 0.48 µM) | 0.0625 µg/mL (≈ 0.12 µM) | 1 µg/mL (≈ 1.92 µM) | 0.25 µg/mL (≈ 0.48 µM) | 0.25 µg/mL (≈ 0.48 µM)
CN(CC(O)(Cn1cncn1)c1ccc(F)cc1F)C1CCN(Cc2ccccc2F)CC1 (stereo not given) | 0.25 µg/mL (≈ 0.544 µM) | 0.25 µg/mL (≈ 0.544 µM) | 0.25 µg/mL (≈ 0.544 µM) | 0.25 µg/mL (≈ 0.544 µM) | 16 µg/mL (≈ 34.8 µM) | 0.25 µg/mL (≈ 0.544 µM) | 1 µg/mL (≈ 2.18 µM)
CN(CC(O)(Cn1cncn1)c1ccc(F)cc1F)C1CCN(Cc2ccc(F)cc2)CC1 (stereo not given) | 0.25 µg/mL (≈ 0.544 µM) | 0.25 µg/mL (≈ 0.544 µM) | 0.25 µg/mL (≈ 0.544 µM) | 0.25 µg/mL (≈ 0.544 µM) | 16 µg/mL (≈ 34.8 µM) | 0.25 µg/mL (≈ 0.544 µM) | 1 µg/mL (≈ 2.18 µM)
COc1cccc(CN2CCC(N(C)CC(O)(Cn3cncn3)c3ccc(F)cc3F)CC2)c1 (stereo not given) | 0.25 µg/mL (≈ 0.53 µM) | 0.25 µg/mL (≈ 0.53 µM) | 0.25 µg/mL (≈ 0.53 µM) | 0.25 µg/mL (≈ 0.53 µM) | 64 µg/mL (≈ 136 µM) | 0.25 µg/mL (≈ 0.53 µM) | 1 µg/mL (≈ 2.12 µM)
Cc1ccccc1CN1CCC(N(C)CC(O)(Cn2cncn2)c2ccc(F)cc2F)CC1 (stereo not given) | 0.25 µg/mL (≈ 0.549 µM) | 0.25 µg/mL (≈ 0.549 µM) | 0.25 µg/mL (≈ 0.549 µM) | 0.0625 µg/mL (≈ 0.137 µM) | 64 µg/mL (≈ 140 µM) | 0.25 µg/mL (≈ 0.549 µM) | 1 µg/mL (≈ 2.2 µM)
CC(C)c1ccc(CN2CCC(N(C)CC(O)(Cn3cncn3)c3ccc(F)cc3F)CC2)cc1 (stereo not given) | 0.25 µg/mL (≈ 0.517 µM) | 0.25 µg/mL (≈ 0.517 µM) | 0.25 µg/mL (≈ 0.517 µM) | 0.0156 µg/mL (≈ 0.0323 µM) | 16 µg/mL (≈ 33.1 µM) | 0.25 µg/mL (≈ 0.517 µM) | 0.25 µg/mL (≈ 0.517 µM)
OC(Cn1cncn1)(Cn1cncn1)c1ccc(F)cc1F [FLUCONAZOLE] | 0.25 µg/mL (≈ 0.816 µM) | 1 µg/mL (≈ 3.27 µM) | 0.0625 µg/mL (≈ 0.204 µM) | 0.25 µg/mL (≈ 0.816 µM) | > 64 µg/mL | 1 µg/mL (≈ 3.27 µM) | 1 µg/mL (≈ 3.27 µM)
